How the values were obtained:
CCRF-CEM = assay: Cytotoxicity against CEM cells after 72 hrs; assay type: functional, Homo sapiens
Method in brief: (§1)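 Cells grown in DMEM with 10% fetal calf serum, 4 mM glutamine, penicillin/streptomycin, 37 °C, 5% CO2. About 1.25×10^5 cells/mL seeded and stabilized 3 h. Compounds added in DMSO as serial (usually 6- and 4-fold) dilutions, top well usually 50 µM, DMSO final ≤0.6%. After 72 h, Calcein AM for 1 h, fluorescence read. Survival taken vs DMSO controls; TCS50 from dose-response curves; mean ± SD of three experiments.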

A549 = assay: Cytotoxicity against A549 cells after 72 hrs; assay type: functional, Homo sapiens; method in brief: as §1
MCF7 = assay: Cytotoxicity against MCF7 cells after 72 hrs; assay type: functional, Homo sapiens; method in brief: as §1
HOS = assay: Cytotoxicity against HOS cells after 72 hrs; assay type: functional, Homo sapiens; method in brief: as §1
[1] = Cytotoxicity against ARN8 cells after 72 hrs; assay type: functional, Homo sapiens; method in brief: as §1
G-361 = assay: Cytotoxicity against human G361 cells after 72 hrs; assay type: functional; method in brief: as §1
[2] = Cytotoxicity against mouse NIH 3T3 cells after 72 hrs; assay type: cell-based, NIH3T3; conditions: read-out: TCS50; method in brief: as §1
HeLa = assay: Cytotoxicity against HeLa cells after 72 hrs; assay type: functional, Homo sapiens; method in brief: as §1
K562 = assay: Cytotoxicity against K562 cells after 72 hrs; assay type: functional, Homo sapiens; method in brief: as §1

Row | SMILES | TCS50 (CCRF-CEM) [nM] | TCS50 (A549) [nM] | TCS50 (MCF7) [nM] | TCS50 (HOS) [nM] | TCS50 [1] [nM] | TCS50 (G-361) [nM] | CC50 at 72 h [2] [µM] | TCS50 (HeLa) [nM] | TCS50 (K562) [nM]
1 | CCCC(=O)[C@@H](C)[C@@]1(O)[C@@H](O[C@@H]2OC[C@H](O)[C@@H](O[C@@H]3OC[C@@H](O)[C@H](O)[C@H]3OC(=O)c3ccc(OC)cc3)[C@@H]2OC(C)=O)C[C@H]2[C@@H]3CC=C4C[C@@H](O)CC[C@]4(C)[C@H]3CC[C@@]21C | 0.5 | 0.9 | 90 | 140 | 3 | 3100 | > 50 | 12 | 1.4
2 | CC(=O)O[C@H]1[C@H](O[C@H]2C[C@H]3[C@@H]4CC=C5C[C@@H](O)CC[C@]5(C)[C@H]4CC[C@]3(C)[C@@]2(O)[C@H](C)C(=O)CCC(C)C)OC[C@H](O)[C@@H]1O | 200 | 4200 | 1300 | 4200 | 1950 | 2200 | > 50 | 570 | 430
3 | COc1cccc2c1C(=O)c1c(O)c3c(c(O)c1C2=O)C[C@@](O)(C(C)=O)C[C@@H]3O[C@H]1C[C@H](N)[C@H](O)[C@H](C)O1 [DAUNORUBICIN] | 62 |  | 140 | 330 |  | 670 |  | 670 | 230
4 | COc1ccc(C(=O)O[C@H]2[C@H](O[C@@H]3[C@@H](OC(C)=O)[C@H](O[C@@H](CCC(C)C)[C@@H](C)[C@@]4(O)C(=O)C[C@H]5[C@@H]6CC=C7C[C@@H](O)CC[C@]7(C)[C@H]6CC[C@@]54C)OC[C@@H]3O)OC[C@@H](O)[C@@H]2O)cc1 | 280 | 480 | 3400 | 11700 | 500 | 14400 | > 50 | 1000 | 430
5 | COc1ccc(C(=O)O[C@H]2[C@H](O[C@@H]3[C@@H](OC(C)=O)[C@H](O[C@H]4C[C@H]5[C@@H]6CC=C7C[C@@H](O)CC[C@]7(C)[C@H]6CC[C@]5(C)[C@@]4(O)[C@H](C)C(=O)CCC(C)C)OC[C@@H]3O)OC[C@@H](O)[C@@H]2O)cc1 | 0.3 | 0.5 | 50 | 40 | 4 | 1000 | > 50 | 8 | 0.8
6 | CCCCCOC[C@@H](C)[C@@]1(O)[C@@H](O[C@@H]2OC[C@H](O)[C@H](O[C@@H]3OC[C@@H](O)[C@H](O)[C@H]3OC(=O)c3ccc(OC)cc3)[C@H]2OC(C)=O)C[C@H]2[C@@H]3CC=C4C[C@@H](O)CC[C@]4(C)[C@H]3CC[C@@]21C | <200 | <200 | 860 | 1800 | <400 | 1900 | > 50 | 350 | <400
7 | COc1ccc(C(=O)O[C@H]2[C@H](O[C@H]3C[C@H]4[C@@H]5CC=C6C[C@@H](O)CC[C@]6(C)[C@H]5CC[C@]4(C)[C@@]3(O)[C@H](C)C(=O)CCC(C)C)OC[C@@H](O)[C@@H]2O)cc1 | 1000 | 7200 | 3500 | 7200 | 1500 | 3500 | > 50 | 2300 | 1800
8 | CCCCCC(=O)[C@@H](C)[C@@]1(O)[C@@H](O[C@@H]2OC[C@H](O)[C@H](O[C@@H]3OC[C@@H](O)[C@H](O)[C@H]3OC(=O)c3ccc(OC)cc3)[C@H]2OC(C)=O)C[C@H]2[C@@H]3CC=C4C[C@@H](O)CC[C@]4(C)[C@H]3CC[C@@]21C | 0.2 | 0.5 | 40 | 42 | 0.6 | 1400 | > 50 | 8 | 0.7

Reference: ChEMBL document CHEMBL1146230, “New analogues of the potent cytotoxic saponin OSW-1” (J Med Chem, 2007)
